The test system of one data set is RPMI-8226. Kind of data set: Cytotoxicity against human RPMI8226 cells after 72 hrs by MTT assay. The note with it: RPMI-8226, 72 h. The format is functional, cell-based.
The next data set relates to MCF7. Kind of data set: Cytotoxicity against human MCF7 cells after 72 hrs by MTT assay. The class given is functional, cell-based. Conditions: MCF7, 72 h; call rule not given here.
A short description of data set [1]: Cytotoxicity against mouse LMTK cells after 72 hrs by MTT assay. The format is cell-based. Conditions: L-M(TK-).
A short description of data set [2]: Cytotoxicity against mouse PMF after 72 hrs by MTT assay.
In data set [3] the test system is Salmonella typhimurium. Kind of data set: Suppression in mutagenesity in Salmonella Typhimurium TA102 assessed as 100 to 50% suppression of revertant formation by Ames assay. The note with it: Salmonella enterica.
Data set [4] has as its system Salmonella typhimurium. Description: Suppression in H2O2-iduced mutagenesity in Salmonella Typhimurium TA102 assessed as 100 to 50 % suppression of revertant formation by Ames assay. Conditions: Salmonella enterica.
The subject of data set [5] is Salmonella typhimurium. Description: Suppression in H2O2-iduced mutagenesity in Salmonella Typhimurium TA102 assessed as 150 to 100 % suppression of revertant formation by Ames assay. Conditions: Salmonella enterica.
The nature of data set [6]: Growth inhibition of mouse PMF at 25 ug/ml after 72 hrs by MTT assay. The note with it: mouse PMF cells, read-out: GI. The method in brief:
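PMF cells (about 2000 per well) seeded and held 24 h at 37 °C in IMDM or RPMI 1640 under 5% CO2, then exposed to compound.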

Data set [7] relates to Salmonella typhimurium. Kind of data set: Suppression in mutagenesity in Salmonella Typhimurium TA102 assessed as 100 to 50% suppression of revertant formation at 50 ug/ml by Ames assay.
Data set [8] in a line: Growth inhibition of mouse LMTK cells at 173 uM after 72 hrs by MTT assay. The class given is cell-based.

A value given as a limit tells only on which side of the number the result lay.

As for `CC(C)(C)NC1=C(F)C(=O)c2c(F)c(F)c(F)c(F)c2C1=O`, the IC50 in the data set with RPMI-8226 came to 3.5 µM; in the data set on MCF7 it was 2.5 µM; in data set [1], 6.3 µM; in data set [2] it was 3.1 µM; with Salmonella typhimurium [3] it was 12.2 µM; in the data set with Salmonella typhimurium [4] it was 6.9 µM. Further, the half-inhibitory concentration (IC50) in the data set on Salmonella typhimurium [5] was determined as 1.4 µM.
`CCN(CC)C1=C(F)C(=O)c2c(F)c(F)c(F)c(F)c2C1=O`: the IC50 was found to be 6.9 µM in the data set with RPMI-8226; 4.1 µM in the data set on MCF7; 62.7 µM in data set [1]; 28.2 µM in [2]; 18.5 µM in the data set with Salmonella typhimurium [3]; 2.7 µM in the data set on Salmonella typhimurium [4]. Further, in the data set on Salmonella typhimurium [5], the IC50 came out at 0.86 µM.
As to `CCNC1=C(F)C(=O)c2c(F)c(F)c(F)c(F)c2C1=O`, the IC50 with RPMI-8226 was 2.4 µM; in the data set on MCF7, 8.6 µM; in data set [1], 11 µM; in [2], 30.9 µM; in the data set on Salmonella typhimurium [3], 0.69 µM; in the data set on Salmonella typhimurium [4], 1 µM. In addition, the IC50 in the data set with Salmonella typhimurium [5] is 0.094 µM.
For the compound `O=C1C(F)=C(Nc2ccccc2)C(=O)c2c(F)c(F)c(F)c(F)c21`, the 50% inhibitory concentration (IC50) turned out to be 2.4 µM in the data set with RPMI-8226; 2.4 µM in the data set on MCF7; 11.8 µM in [1]; 7.4 µM in data set [2]; 0.59 µM in the data set on Salmonella typhimurium [3]; 0.15 µM in the data set with Salmonella typhimurium [4]. Moreover, the half-maximal inhibitory concentration (IC50) in the data set on Salmonella typhimurium [5] was determined as 0.089 µM.
With `CC1=C(Nc2ccccc2)C(=O)c2c(F)c(F)c(F)c(F)c2C1=O`, the IC50 with RPMI-8226 is 22.4 µM; in the data set with MCF7, 13.4 µM; in data set [1], 104 µM; with Salmonella typhimurium [3] it was > 149 µM; in the data set on Salmonella typhimurium [4] it was 21.8 µM; in the data set on Salmonella typhimurium [5], 0.75 µM. Further, the inhibition at 72 h, 25 ug/ml in [6] stood at 45%. Also, the Activity in the data set on Salmonella typhimurium [7] is recorded as 24%.
Turning to `CC1=C(SCCO)C(=O)c2c(F)c(F)c(F)c(F)c2C1=O`, the “growth inhibition (GI)” value in data set [8] is reported as “Not Active”. In addition, the IC50 in the data set on RPMI-8226 was 14.8 µM; with MCF7 it was 173 µM; in the data set with Salmonella typhimurium [3], 0.81 µM; in the data set with Salmonella typhimurium [4], 0.44 µM.

The values above are taken from ChEMBL document CHEMBL1165870, “Cytotoxicity of new alkylamino- and phenylamino-containing polyfluorinated derivatives of 1,4-naphthoquinone” (Eur J Med Chem, 2010).
